Series [1] relates to Jurkat. Nature of the series: Cell cycle arrest in human Jurkat cells assessed as accumulation at S phase at 1 uM after 24 hrs by FITC/propidium iodide staining-based FACS flow cytometric analysis (reference value: 22.3%). Format: functional. Put shortly: (§1)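 HeLa and Jurkat human cells were cultured for 24 h with compound at two concentrations. The control was an equal volume of the DMSO diluent. Cellular DNA and protein content were then measured by flow cytometry, and the percentage of cells in sub-G1, G0/G1, S and G2/M was read out.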

The target of series [2] is Histone deacetylase 1 (Homo sapiens, UniProt Q13547). The series is described as follows: Inhibition of recombinant C-terminal FLAG-tagged HDAC1 (unknown origin) expressed in Escherichia coli BL21 using MAL as substrate incubated for 1 hr prior to substrate addition measured after 60 mins by fluorescence plate reader analysis.
Histone deacetylase 1, sequence (Q13547 whole entry): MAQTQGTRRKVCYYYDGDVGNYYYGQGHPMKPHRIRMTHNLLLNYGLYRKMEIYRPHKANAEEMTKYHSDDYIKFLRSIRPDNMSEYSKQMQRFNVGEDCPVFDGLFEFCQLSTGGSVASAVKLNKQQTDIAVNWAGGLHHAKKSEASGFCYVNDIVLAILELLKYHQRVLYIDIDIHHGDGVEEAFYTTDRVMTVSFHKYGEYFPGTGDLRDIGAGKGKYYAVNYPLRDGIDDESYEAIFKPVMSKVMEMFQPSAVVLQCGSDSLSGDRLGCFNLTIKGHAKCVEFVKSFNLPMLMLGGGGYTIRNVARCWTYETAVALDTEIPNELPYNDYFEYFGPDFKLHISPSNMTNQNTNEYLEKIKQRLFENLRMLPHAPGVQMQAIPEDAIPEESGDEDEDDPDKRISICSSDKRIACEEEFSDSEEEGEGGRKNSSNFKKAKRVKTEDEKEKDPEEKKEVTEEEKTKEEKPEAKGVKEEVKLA
Series [3] deals with Cytochrome P450 3A4 (Homo sapiens, UniProt P08684). Nature of the series: Inhibition of CYP3A4 (unknown origin) using vivid red as substrate. The format is ADME.
Cytochrome P450 3A4, sequence (P08684 whole entry): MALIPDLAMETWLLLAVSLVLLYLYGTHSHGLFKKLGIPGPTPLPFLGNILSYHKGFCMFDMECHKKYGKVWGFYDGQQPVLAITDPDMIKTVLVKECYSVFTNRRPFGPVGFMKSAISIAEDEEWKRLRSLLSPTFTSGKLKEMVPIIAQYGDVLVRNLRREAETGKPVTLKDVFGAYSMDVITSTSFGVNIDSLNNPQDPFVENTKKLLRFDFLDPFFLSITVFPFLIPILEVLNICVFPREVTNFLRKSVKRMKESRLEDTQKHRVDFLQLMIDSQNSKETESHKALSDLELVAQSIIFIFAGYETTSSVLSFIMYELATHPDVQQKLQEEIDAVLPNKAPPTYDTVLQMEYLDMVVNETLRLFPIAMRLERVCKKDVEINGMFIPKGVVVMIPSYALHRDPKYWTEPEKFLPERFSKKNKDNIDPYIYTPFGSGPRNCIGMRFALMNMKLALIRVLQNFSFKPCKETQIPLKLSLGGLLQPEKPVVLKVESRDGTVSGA
Series [4] relates to MCF7. Nature of the series: Cytotoxicity against human MCF7 cells assessed as growth inhibition by measuring cellular ATP level after 72 hrs by cell-titer glo assay. Conditions: MCF7, 72 h. Format: functional, cell-based.
The target of series [5] is Cytochrome P450 2D6 (Homo sapiens, UniProt P10635). Nature of the series: Inhibition of CYP2D6 (unknown origin). Format: ADME.
Cytochrome P450 2D6, sequence (P10635 whole entry): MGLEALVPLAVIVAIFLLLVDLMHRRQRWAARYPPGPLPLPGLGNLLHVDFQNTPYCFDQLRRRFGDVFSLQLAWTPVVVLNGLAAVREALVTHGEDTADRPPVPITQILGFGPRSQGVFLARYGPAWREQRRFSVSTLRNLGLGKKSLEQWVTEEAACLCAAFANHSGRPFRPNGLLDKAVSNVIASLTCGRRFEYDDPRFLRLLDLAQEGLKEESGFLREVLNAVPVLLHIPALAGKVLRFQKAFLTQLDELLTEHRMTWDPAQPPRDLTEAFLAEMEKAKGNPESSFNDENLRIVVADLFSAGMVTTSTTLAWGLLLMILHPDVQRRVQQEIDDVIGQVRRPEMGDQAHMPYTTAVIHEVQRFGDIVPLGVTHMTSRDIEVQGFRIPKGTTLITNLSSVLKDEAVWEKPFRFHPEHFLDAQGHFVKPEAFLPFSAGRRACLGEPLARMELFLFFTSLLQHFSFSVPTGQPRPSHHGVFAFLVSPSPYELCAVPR
Series [6] concerns HCT-116. Nature of the series: Cytotoxicity against human HCT116 cells assessed as growth inhibition by measuring cellular ATP level after 72 hrs by cell-titer glo assay. Conditions: HCT-116, 72 h. The format is functional, cell-based.
Series [7] relates to Jurkat. The series is described as follows: Cell cycle arrest in human Jurkat cells assessed as accumulation at S phase at 10 uM after 24 hrs by FITC/propidium iodide staining-based FACS flow cytometric analysis (reference value: 15.3%). The format is functional. The gist of the method:
as §1

Series [8] addresses Histone deacetylase 3/NCoR1 (Homo sapiens, UniProt O15379). The series is described as follows: Inhibition of recombinant HDAC3-NCoR1 (unknown origin) using MAL as substrate incubated for 3 hrs prior to substrate addition measured after 60 mins by fluorescence plate reader analysis. Format: protein-complex assay.
The nature of series [9]: Permeability of the compound by PAMPA. Conditions: read-out: permeability. The format is ADME.
Series [10] deals with Jurkat. Nature of the series: Cell cycle arrest in human Jurkat cells assessed as accumulation at G2/M phase at 1 uM after 24 hrs by FITC/propidium iodide staining-based FACS flow cytometric analysis (reference value: 14.4%). The format is functional. The gist of the method: as §1
The target of series [11] is Histone deacetylase 2 (Homo sapiens, UniProt Q92769). Nature of the series: Inhibition of recombinant His-tagged HDAC2 (1 to 488) (unknown origin) using MAL as substrate incubated for 3 hrs prior to substrate addition measured after 60 mins by fluorescence plate reader analysis.
Histone deacetylase 2, sequence (Q92769 whole entry): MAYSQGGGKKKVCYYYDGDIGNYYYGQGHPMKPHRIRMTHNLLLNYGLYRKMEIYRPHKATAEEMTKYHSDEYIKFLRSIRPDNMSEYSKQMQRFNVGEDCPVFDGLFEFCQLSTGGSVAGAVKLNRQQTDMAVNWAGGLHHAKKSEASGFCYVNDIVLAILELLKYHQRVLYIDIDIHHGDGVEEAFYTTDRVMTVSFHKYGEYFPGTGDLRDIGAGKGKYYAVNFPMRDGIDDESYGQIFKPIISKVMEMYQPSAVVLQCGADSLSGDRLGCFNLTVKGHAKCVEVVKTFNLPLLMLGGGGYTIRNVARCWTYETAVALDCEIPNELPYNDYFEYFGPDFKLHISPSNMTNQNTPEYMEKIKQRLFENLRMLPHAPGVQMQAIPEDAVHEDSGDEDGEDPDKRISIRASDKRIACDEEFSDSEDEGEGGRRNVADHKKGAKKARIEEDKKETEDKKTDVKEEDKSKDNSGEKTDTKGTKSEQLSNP

Molecules are shown by their SMILES.

Histone deacetylase 3/NCoR1, sequence (O15379 whole entry): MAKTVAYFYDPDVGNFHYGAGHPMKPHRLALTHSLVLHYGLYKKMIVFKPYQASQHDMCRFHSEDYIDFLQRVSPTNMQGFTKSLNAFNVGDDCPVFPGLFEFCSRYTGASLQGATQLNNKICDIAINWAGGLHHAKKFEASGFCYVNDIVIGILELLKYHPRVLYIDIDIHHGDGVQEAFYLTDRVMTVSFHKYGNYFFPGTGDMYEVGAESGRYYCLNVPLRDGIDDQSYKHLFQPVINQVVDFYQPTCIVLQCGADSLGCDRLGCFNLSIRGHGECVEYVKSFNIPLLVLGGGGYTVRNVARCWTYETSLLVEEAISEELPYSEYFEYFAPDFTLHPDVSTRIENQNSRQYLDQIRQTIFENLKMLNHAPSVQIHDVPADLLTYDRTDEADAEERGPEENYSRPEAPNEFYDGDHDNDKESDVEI
Histone deacetylase 3/NCoR1, sequence (O75376 whole entry, further chain): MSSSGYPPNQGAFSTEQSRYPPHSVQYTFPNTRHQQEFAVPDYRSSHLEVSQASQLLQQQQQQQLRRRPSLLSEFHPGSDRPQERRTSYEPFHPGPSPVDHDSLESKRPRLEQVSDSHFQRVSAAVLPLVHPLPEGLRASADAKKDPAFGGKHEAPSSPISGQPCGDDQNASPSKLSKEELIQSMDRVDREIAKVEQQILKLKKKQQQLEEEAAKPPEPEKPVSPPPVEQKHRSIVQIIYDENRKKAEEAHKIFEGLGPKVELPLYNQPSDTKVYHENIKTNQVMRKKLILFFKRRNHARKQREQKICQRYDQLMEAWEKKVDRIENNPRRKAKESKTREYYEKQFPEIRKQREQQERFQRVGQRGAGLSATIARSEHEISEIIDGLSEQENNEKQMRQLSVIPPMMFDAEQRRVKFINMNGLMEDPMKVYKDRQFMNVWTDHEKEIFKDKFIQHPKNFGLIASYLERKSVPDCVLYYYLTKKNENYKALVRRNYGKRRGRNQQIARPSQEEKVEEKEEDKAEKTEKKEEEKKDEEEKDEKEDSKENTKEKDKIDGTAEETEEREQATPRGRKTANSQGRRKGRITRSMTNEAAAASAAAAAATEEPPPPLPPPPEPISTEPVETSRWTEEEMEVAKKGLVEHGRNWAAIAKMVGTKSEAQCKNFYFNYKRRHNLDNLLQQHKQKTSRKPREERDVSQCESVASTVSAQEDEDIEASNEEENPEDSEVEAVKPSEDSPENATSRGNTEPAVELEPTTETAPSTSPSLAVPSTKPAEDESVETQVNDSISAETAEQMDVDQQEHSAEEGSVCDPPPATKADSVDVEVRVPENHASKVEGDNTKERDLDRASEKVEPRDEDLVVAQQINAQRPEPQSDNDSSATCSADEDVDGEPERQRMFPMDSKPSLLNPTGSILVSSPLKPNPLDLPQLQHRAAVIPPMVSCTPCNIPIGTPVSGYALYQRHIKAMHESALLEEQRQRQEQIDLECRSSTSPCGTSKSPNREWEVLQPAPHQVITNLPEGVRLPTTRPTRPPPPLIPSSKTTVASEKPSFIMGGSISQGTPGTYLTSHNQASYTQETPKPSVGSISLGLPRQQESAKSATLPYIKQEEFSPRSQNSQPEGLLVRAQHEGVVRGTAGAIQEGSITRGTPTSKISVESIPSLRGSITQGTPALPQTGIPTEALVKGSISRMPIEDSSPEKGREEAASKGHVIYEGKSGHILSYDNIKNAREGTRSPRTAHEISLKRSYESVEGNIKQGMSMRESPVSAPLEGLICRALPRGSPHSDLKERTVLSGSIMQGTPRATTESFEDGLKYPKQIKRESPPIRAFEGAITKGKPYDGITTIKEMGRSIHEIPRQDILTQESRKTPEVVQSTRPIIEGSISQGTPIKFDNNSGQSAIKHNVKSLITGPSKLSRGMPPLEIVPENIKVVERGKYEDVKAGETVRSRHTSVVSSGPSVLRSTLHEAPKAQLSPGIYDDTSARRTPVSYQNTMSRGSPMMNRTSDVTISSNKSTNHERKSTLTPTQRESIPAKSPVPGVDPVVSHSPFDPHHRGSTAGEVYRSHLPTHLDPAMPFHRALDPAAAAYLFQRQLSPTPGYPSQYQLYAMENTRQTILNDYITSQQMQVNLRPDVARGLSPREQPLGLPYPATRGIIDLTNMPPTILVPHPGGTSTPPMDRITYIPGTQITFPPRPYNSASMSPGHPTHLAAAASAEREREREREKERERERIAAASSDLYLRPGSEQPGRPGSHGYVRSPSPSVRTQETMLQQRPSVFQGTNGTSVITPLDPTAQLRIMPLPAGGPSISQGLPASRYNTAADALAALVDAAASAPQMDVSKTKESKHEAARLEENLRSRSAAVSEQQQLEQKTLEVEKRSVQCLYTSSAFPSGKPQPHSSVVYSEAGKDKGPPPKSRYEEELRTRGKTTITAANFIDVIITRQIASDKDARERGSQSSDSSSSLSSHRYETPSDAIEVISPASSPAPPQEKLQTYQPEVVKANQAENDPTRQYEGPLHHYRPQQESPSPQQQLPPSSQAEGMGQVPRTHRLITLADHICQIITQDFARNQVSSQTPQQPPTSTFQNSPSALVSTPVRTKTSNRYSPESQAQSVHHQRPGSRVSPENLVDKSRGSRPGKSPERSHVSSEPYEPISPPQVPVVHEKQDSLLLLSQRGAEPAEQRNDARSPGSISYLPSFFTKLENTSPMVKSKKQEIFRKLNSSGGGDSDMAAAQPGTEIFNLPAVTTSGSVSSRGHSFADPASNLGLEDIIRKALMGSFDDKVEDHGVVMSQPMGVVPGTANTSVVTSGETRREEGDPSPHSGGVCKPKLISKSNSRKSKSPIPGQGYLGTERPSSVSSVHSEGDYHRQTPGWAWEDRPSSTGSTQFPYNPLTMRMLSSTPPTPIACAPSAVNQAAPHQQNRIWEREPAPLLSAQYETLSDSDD

For `Nc1ccccc1NC(=O)c1ccc(CNC2=N[C@@H](c3ccccc3)CS2)cc1`, the Activity in series [1] was 6.2%; in [7] it was 35.1%; in series [10] it was 9.1%. Further, the IC50 in series [2] was determined as 930 nM; in [3], 25000 nM; in series [4], 5430 nM; in series [5] it was 80 nM; in series [6], 2170 nM; in series [8], 12 nM. For the same molecule, in series [11], the IC50 worked out at 85 nM. Further, the Papp in series [9] stood at 51 ×10⁻⁶ cm/s.

(Values after ChEMBL document CHEMBL2407081, “Discovery of potent, isoform-selective inhibitors of histone deacetylase containing chiral heterocyclic capping groups and a N-(2-aminophenyl)benzamide binding unit” (J Med Chem, 2013).)
